17 molecules from ChEMBL document CHEMBL3085674, “Synthesis of some dihydropyrimidine-based compounds bearing pyrazoline moiety and evaluation of their antiproliferative activity” (Eur J Med Chem, 2013) can be followed below.

As a reminder, the IC50 is the point on the concentration scale where inhibition reaches its midpoint.

Holding throughout (format): functional, cell-based
The test system of one experiment is HT-29. Kind of experiment: Antiproliferative activity against human HT-29 cells after 72 hrs by cell titer glo assay. The following applies: HT-29, 72 h. The method in brief:
(§1)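 ATCC tumour cells kept in RPMI 1640 with 5% FBS, 2 mM glutamine, streptomycin and amphotericin at 37 °C, 5% CO2. Cells were trypsinised at 70–90% confluence and used only at >95% Trypan blue viability. Seeded at 5000 cells/well, rested 18–24 h, then dosed from DMSO stocks (0.1% DMSO final). ATP luminescence was read after 72 h. IC50 came from dose–response curves of 8 concentrations, four replicates each.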
(ATP-based viability assays read luminescence as a measure of living cells.)

The subject of the next experiment is A549. Put plainly: Antiproliferative activity against human A549 cells after 72 hrs by cell titer glo assay. The following applies: A549, 72 h. The method in brief:
as §1

The test system of the next experiment is MCF7. Put plainly: Antiproliferative activity against human MCF7 cells after 72 hrs by cell titer glo assay. The following applies: MCF7, 72 h. The method in brief:
as §1

In a further experiment the test system is MDA-MB-231. Kind of experiment: Antiproliferative activity against human MDA-MB-231 cells after 72 hrs by cell titer glo assay. As to conditions: MDA-MB-231, 72 h. The method in brief:
as §1

Take `Cn1c(N2N=C(c3ccccc3)CC2c2ccc(F)cc2)nc(-c2ccccc2)c(C#N)c1=O` (stereo unspecified): the IC50 with HT-29 worked out at 8.15 µM; in the experiment with A549, 39.2 µM; with MCF7 it was 38.1 µM; in the experiment on MDA-MB-231, 11.8 µM.

For `Cn1c(N2N=C(c3ccccc3)CC2c2ccccc2)nc(-c2ccccc2)c(C#N)c1=O` (stereo unspecified), the IC50 is 2.49 µM in the experiment on HT-29, 52.9 µM in the experiment on A549, 35.4 µM in the experiment on MCF7 and 3.99 µM with MDA-MB-231.

Turning to `COc1ccc(C2=NN(c3nc(-c4ccc(Cl)cc4)c(C#N)c(=O)n3C)C(c3ccc(OC)cc3)C2)cc1` (stereo unspecified), the IC50 with HT-29 was 18.2 µM; in the experiment on A549 it was 39.7 µM; with MCF7, 99.8 µM; with MDA-MB-231, 28.3 µM.

For `Cc1ccc(C2=NN(c3nc(-c4ccc(Cl)cc4)c(C#N)c(=O)n3C)C(c3ccc(F)cc3)C2)cc1` (stereo unspecified), the IC50 was 10.5 µM in the experiment on HT-29, 35.6 µM in the experiment with A549, 116 µM with MCF7 and 19.3 µM in the experiment with MDA-MB-231.

In the case of `Cn1c(N2N=C(c3ccc(Cl)cc3)CC2c2ccccc2)nc(-c2ccccc2)c(C#N)c1=O` (stereo unspecified), the IC50 in the experiment on HT-29 is 6.6 µM; in the experiment with A549, 26.9 µM; in the experiment on MCF7, 12.2 µM; with MDA-MB-231, 10.6 µM.

Take `Cn1c(N2N=C(c3ccccc3)CC2c2ccccc2)nc(-c2ccc(Cl)cc2)c(C#N)c1=O` (stereo unspecified): the IC50 in the experiment on HT-29 was 19.5 µM; in the experiment on A549 it was 28.1 µM; in the experiment with MCF7, 34.4 µM; in the experiment with MDA-MB-231, 29.1 µM.

In the case of `COc1ccc(C2CC(c3ccc(Cl)cc3)=NN2c2nc(-c3ccccc3)c(C#N)c(=O)n2C)cc1` (stereo unspecified), the IC50 amounted to 9.12 µM with HT-29, 6.07 µM in the experiment with A549, 4.8 µM in the experiment with MCF7 and 11.1 µM with MDA-MB-231.

In the case of `COc1ccc(C2CC(c3ccccc3)=NN2c2nc(-c3ccc(Cl)cc3)c(C#N)c(=O)n2C)cc1` (stereo unspecified), the IC50 with HT-29 was determined as 11 µM; in the experiment on A549, 23.8 µM; in the experiment on MCF7, 52.4 µM; in the experiment on MDA-MB-231, 19.5 µM.

Take `COc1ccc(C2CC(c3ccc(Cl)cc3)=NN2c2nc(-c3ccc(Cl)cc3)c(C#N)c(=O)n2C)cc1` (stereo unspecified): the IC50 with HT-29 amounted to 15.1 µM; in the experiment on A549 it was 35.6 µM; in the experiment with MCF7 it was 27.3 µM; in the experiment on MDA-MB-231, 24.8 µM.

Consider `Cn1c(N2N=C(c3ccc(Cl)cc3)CC2c2ccccc2)nc(-c2ccc(Cl)cc2)c(C#N)c1=O` (stereo unspecified), for which the IC50 in the experiment on HT-29 was determined as 8.72 µM; in the experiment on A549 it was 43.9 µM; in the experiment with MCF7 it was 25.3 µM; in the experiment on MDA-MB-231 it was 12.4 µM.

With `Cc1ccc(C2=NN(c3nc(-c4ccccc4)c(C#N)c(=O)n3C)C(c3ccc(F)cc3)C2)cc1` (stereo unspecified), the IC50 with HT-29 worked out at 4.62 µM; in the experiment on A549, 2 µM; with MCF7, 23.1 µM; in the experiment with MDA-MB-231, 5.1 µM.

On to `Cn1c(N2N=C(c3ccccc3)CC2c2ccc(Cl)cc2)nc(-c2ccc(Cl)cc2)c(C#N)c1=O` (stereo unspecified), for which the IC50 in the experiment on HT-29 is 15 µM; with A549, 24.7 µM; in the experiment on MCF7 it was 46.3 µM; with MDA-MB-231, 25.1 µM.

As for `COc1cccc2c1C(=O)c1c(O)c3c(c(O)c1C2=O)C[C@@](O)(C(=O)CO)C[C@@H]3O[C@H]1C[C@H](N)[C@H](O)[C@H](C)O1` [DOXORUBICIN], the concentration for half-maximal inhibition (IC50) was 2.75 µM with HT-29 and 3.13 µM in the experiment with A549.

Turning to `Cn1c(N2N=C(c3ccccc3)CC2c2ccc(F)cc2)nc(-c2ccc(Cl)cc2)c(C#N)c1=O` (stereo unspecified), the half-inhibitory concentration (IC50) with HT-29 was determined as 13.7 µM; in the experiment on A549, 27.8 µM; with MCF7, 36.8 µM; with MDA-MB-231 it was 20.9 µM.

As for `COc1ccc(C2CC(c3ccccc3)=NN2c2nc(-c3ccccc3)c(C#N)c(=O)n2C)cc1` (stereo unspecified), the IC50 in the experiment on HT-29 worked out at 14.7 µM; with A549 it was 1.76 µM; in the experiment with MCF7 it was 18 µM; in the experiment with MDA-MB-231, 12.8 µM.

`COc1ccc(C2=NN(c3nc(-c4ccccc4)c(C#N)c(=O)n3C)C(c3ccc(OC)cc3)C2)cc1` (stereo unspecified): the IC50 in the experiment on HT-29 turned out to be 9.42 µM; with A549, 26.5 µM; with MCF7 it was 127 µM; in the experiment with MDA-MB-231, 16.2 µM.

As for `Cn1c(N2N=C(c3ccccc3)CC2c2ccc(Cl)cc2)nc(-c2ccccc2)c(C#N)c1=O` (stereo unspecified), the IC50 in the experiment with HT-29 was 19.2 µM; in the experiment with A549, 3.25 µM; with MCF7 it was 3.28 µM; in the experiment on MDA-MB-231, 28 µM.
